Measured values published in ChEMBL document CHEMBL2146394, “Design and synthesis of pyrrolo[3,2-d]pyrimidine HER2/EGFR dual inhibitors: improvement of the physicochemical and pharmacokinetic profiles for potent in vivo anti-tumor efficacy” (Bioorg Med Chem, 2012).

Assays:
[1] = Apparent permeability across basolateral to apical side in human Caco2 cells at 10 umol/L; type: ADME, cell-based; settings: Caco-2
Procedure, shortened: (§1)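 Confluent Caco-2 monolayers on collagen-coated polycarbonate Transwell membranes. HBSS with 10 mmol/L HEPES, 15 mmol/L glucose and 1% BSA, pH 7.3–7.5. Compound dosed at 10 µmol/L apically (A→B) or basolaterally (B→A), 37 °C, 5% CO₂. Receivers sampled at 1 and 2 h; LC/MS/MS. Papp from receiver concentration slope; duplicates.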

[2] = Metabolic stability in mouse hepatic microsomes at 1 umol/L after 20 mins; type: ADME; settings: liver microsomes, read-out: Stability
[3] = molecular target: Receptor tyrosine-protein kinase erbB-2 (Homo sapiens, UniProt P04626); assay: Inhibition of human N-terminal DYKDDDD tagged HER2 cytoplasmic domain amino acid 676 to 1255 expressed in baculovirus after 5 mins by scintillation counter
Receptor tyrosine-protein kinase erbB-2, sequence (P04626 whole entry, the tested form may be a part): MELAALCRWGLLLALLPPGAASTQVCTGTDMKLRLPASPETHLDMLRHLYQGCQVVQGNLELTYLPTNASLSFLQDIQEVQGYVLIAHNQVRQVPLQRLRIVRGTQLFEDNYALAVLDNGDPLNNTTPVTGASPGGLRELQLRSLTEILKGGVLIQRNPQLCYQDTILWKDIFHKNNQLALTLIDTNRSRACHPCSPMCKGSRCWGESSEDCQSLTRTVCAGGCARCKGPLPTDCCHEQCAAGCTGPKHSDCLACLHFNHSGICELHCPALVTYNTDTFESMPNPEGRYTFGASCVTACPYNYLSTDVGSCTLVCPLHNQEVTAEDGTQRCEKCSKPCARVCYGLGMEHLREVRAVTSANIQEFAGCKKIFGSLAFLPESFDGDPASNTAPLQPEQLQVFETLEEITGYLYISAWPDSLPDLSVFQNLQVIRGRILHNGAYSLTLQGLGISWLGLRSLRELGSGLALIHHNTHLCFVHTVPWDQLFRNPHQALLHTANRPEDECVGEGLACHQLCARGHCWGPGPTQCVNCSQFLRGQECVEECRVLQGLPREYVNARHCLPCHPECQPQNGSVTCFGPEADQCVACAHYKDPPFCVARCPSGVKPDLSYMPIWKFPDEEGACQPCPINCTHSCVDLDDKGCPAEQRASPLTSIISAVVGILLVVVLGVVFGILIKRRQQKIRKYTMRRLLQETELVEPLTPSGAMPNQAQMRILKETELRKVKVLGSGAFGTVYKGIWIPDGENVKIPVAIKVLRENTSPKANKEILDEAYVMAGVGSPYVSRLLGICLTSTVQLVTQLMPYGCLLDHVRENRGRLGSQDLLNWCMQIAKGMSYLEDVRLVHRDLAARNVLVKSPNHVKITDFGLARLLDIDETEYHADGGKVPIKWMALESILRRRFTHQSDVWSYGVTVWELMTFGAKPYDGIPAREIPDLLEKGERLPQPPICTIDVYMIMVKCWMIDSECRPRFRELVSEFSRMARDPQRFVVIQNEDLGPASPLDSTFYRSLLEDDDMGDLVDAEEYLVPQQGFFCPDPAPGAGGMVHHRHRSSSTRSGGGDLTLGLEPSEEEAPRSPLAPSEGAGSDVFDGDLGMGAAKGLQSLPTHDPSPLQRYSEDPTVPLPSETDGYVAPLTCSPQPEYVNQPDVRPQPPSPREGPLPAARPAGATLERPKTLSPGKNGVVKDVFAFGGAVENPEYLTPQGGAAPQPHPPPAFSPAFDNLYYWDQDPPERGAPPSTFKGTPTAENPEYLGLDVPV
Procedure, shortened: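 FLAG-purified HER2 cytoplasmic domain in 50 mmol/L Tris-HCl pH 7.5, 5 mmol/L MnCl₂, 0.01% Tween-20, 2 mmol/L DTT, with poly-Glu-Tyr (4:1) and [γ-³²P]ATP. Compound and enzyme preincubated 5 min at room temperature; reaction started with ATP, 10 min at room temperature. Stopped with 10% TCA, filter-harvested, washed with 3% phosphoric acid, scintillation counted.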

[4] = test system: BT-474; assay: Antitumor activity against human BT474 cells xenografted in BALB/c nu/nu mouse at 100 mg/kg, po bid administered 14 days measured on day 31 relative to control; type: functional
Procedure, shortened: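 BT-474 xenografts: 1×10⁷ cells in Matrigel implanted subcutaneously into the right flank of female BALB/c nu/nu mice. Estradiol dipropionate 0.25 mg given intramuscularly on days 0 and 7. Tumours of 200–300 mm³ used. Dosing 100 mg/kg orally bid in 0.5% methylcellulose for 14 days. Volume a×b²/2 by calipers. T/C (%) compared at day 31.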

[5] = test system: BT-474; assay: Growth inhibition of HER2 over-expressing human BT474 cells after 5 days; type: functional; settings: BT-474, 120 h
Procedure, shortened: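 BT-474 cells kept in RPMI 1640 with 10% heat-inactivated FBS. Seeded at 3×10⁴ cells/well and allowed to attach overnight. Treated continuously with compound for 5 days. Live cells counted with a particle analyzer; GI₅₀ derived.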

[6] = Apparent permeability across apical to basolateral side in human Caco2 cells at 10 umol/L; type: ADME, cell-based; settings: Caco-2; procedure, shortened: as §1
[7] = molecular target: Epidermal growth factor receptor (Homo sapiens, UniProt P00533); assay: Inhibition of human N-terminal DYKDDDD tagged EGFR cytoplasmic domain amino acid 669 to 1210 expressed in baculovirus after 5 mins by scintillation counter
Epidermal growth factor receptor, sequence (P00533 whole entry, the tested form may be a part): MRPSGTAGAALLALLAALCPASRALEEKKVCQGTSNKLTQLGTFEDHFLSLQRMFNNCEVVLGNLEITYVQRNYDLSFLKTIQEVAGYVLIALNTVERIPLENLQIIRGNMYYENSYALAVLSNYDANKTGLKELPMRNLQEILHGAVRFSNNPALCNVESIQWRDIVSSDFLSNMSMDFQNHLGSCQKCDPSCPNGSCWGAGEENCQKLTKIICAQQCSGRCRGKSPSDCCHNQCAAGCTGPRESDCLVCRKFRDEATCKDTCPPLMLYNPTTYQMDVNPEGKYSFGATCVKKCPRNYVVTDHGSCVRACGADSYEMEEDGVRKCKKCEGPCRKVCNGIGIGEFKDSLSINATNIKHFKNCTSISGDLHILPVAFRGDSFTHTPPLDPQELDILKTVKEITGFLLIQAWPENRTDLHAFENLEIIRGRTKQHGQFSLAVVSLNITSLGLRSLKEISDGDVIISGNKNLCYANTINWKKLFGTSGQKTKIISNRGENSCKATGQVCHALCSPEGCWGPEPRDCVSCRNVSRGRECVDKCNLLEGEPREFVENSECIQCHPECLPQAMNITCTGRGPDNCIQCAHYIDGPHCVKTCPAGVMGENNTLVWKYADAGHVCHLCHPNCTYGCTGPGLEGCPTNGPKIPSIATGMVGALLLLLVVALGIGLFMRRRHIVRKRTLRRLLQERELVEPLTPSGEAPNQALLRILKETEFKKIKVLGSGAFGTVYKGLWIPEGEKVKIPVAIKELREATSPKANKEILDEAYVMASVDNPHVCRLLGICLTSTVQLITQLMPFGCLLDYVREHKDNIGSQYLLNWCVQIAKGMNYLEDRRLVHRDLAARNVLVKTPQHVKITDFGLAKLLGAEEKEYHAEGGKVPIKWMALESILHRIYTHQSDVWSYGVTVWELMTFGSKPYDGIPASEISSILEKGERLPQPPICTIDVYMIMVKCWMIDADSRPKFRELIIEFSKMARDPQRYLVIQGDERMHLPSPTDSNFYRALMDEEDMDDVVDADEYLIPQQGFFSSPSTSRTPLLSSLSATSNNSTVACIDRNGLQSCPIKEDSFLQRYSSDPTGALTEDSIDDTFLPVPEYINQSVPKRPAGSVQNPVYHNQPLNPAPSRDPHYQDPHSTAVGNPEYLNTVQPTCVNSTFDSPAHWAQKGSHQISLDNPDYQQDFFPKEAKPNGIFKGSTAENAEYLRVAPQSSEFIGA

[8] = Metabolic stability in human hepatic microsomes at 1 umol/L after 20 mins; type: ADME; settings: liver microsomes, read-out: Stability
Procedure, shortened: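 Human liver microsomes (0.2 mg/mL protein) with 1 µmol/L compound in 50 mmol/L phosphate pH 7.4 plus an NADPH-generating system (glucose-6-phosphate, β-NADP⁺, G6PDH, MgCl₂). Incubated at 37 °C for 0 and 20 min, stopped with acetonitrile, duplicates. Remaining compound measured by HPLC with photodiode array detection.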

CS(=O)(=O)CC(=O)NCCn1ccc2ncnc(Nc3ccc(Oc4cccc(C(F)(F)F)c4)c(Cl)c3)c21
Papp B→A at 10 µM [1]: 8.29 ×10⁻⁶ cm/s
microsomal CLint at 1 µM [2]: 11 µL/min/mg
IC50 [3]: 6.3 nM
T/C [4]: 80%
GI50 [5]: 5.2 nM
Papp A→B at 10 µM [6]: 0.52 ×10⁻⁶ cm/s
IC50 [7]: 15 nM
microsomal CLint at 1 µM [8]: 18 µL/min/mg

CCS(=O)(=O)CC(=O)NCCn1ccc2ncnc(Nc3ccc(Oc4cccc(C(F)(F)F)c4)c(Cl)c3)c21
microsomal CLint at 1 µM [2]: 22 µL/min/mg
IC50 [3]: 8.5 nM
GI50 [5]: 36 nM
IC50 [7]: 31 nM
microsomal CLint at 1 µM [8]: 26 µL/min/mg

CC(C)S(=O)(=O)CC(=O)NCCn1ccc2ncnc(Nc3ccc(Oc4cccc(C(F)(F)F)c4)c(Cl)c3)c21
microsomal CLint at 1 µM [2]: 35 µL/min/mg
IC50 [3]: 11 nM
GI50 [5]: 48 nM
microsomal CLint at 1 µM [8]: 42 µL/min/mg

CC(C)(C)S(=O)(=O)CC(=O)NCCn1ccc2ncnc(Nc3ccc(Oc4cccc(C(F)(F)F)c4)c(Cl)c3)c21
microsomal CLint at 1 µM [2]: 31 µL/min/mg
IC50 [3]: 14 nM
GI50 [5]: 36 nM
IC50 [7]: 56 nM
microsomal CLint at 1 µM [8]: 45 µL/min/mg

CC(C(=O)NCCn1ccc2ncnc(Nc3ccc(Oc4cccc(C(F)(F)F)c4)c(Cl)c3)c21)S(C)(=O)=O (configuration not stated)
microsomal CLint at 1 µM [2]: 33 µL/min/mg
IC50 [3]: 7.1 nM
GI50 [5]: 34 nM
IC50 [7]: 18 nM
microsomal CLint at 1 µM [8]: 30 µL/min/mg
